Results collected from several papers.
Compare with care: the assays were run in different laboratories.
Cell line: HEK293
Effect on: cell growth or viability

Structure (SMILES) | test | conditions | quantity | result
COc1ccccc1C(=O)/C=C/c1cn(Cc2cn(-c3ccnc4cc(Cl)ccc34)nn2)c2ccccc12 | MTT | 100 µM, 24 h | viability | > 90%
O=C1c2[nH]cc3c2C(=NCC3)c2c(-c3ccc(O)cc3)c[nH]c21 | MTT | 72 h | CC50 | 0.2 µM
NNC(=O)c1cn(Cc2ccccc2)c2ccc(Oc3ccccc3)cc2c1=O | resazurin | 48 h | CC50 | > 20 µM
O=C(Nc1cccc(C(F)(F)F)c1)c1cccc(C(F)(F)F)c1 | resazurin | 48 h | CC50 | 15.6 µM
NC1=CC2=NCCc3c[nH]c(c32)C1=O | MTT | 72 h | CC50 | 0.1 µM
CCCc1cc(=O)oc2cc(OCc3cc(=O)c(O)co3)ccc12 | CCK-8 | 12 µM, 24 h | viability | 97.9%
Cc1ccc(Cn2cc(C(=O)N/N=C/c3ccc([N+](=O)[O-])s3)c(=O)c3cc(Cl)c(Cl)cc32)cc1 | resazurin | 48 h | CC50 | > 20 µM
Cn1cc2c3c1C(=O)C(NCCc1ccc(O)cc1)=CC3=NCC2 | MTT | 72 h | CC50 | 2.5 µM
COc1ccc2c(c1)c(=O)c(C(=O)NN)cn2Cc1ccc(C)cc1 | resazurin | 48 h | CC50 | > 20 µM
O=C(Nc1ccc(Br)nn1)c1cccc(F)c1 | resazurin | 48 h | CC50 | > 20 µM
Cc1ccc(Cn2cc(C(=O)N/N=C/c3ccc([N+](=O)[O-])o3)c(=O)c3cc([N+](=O)[O-])ccc32)cc1 | resazurin | 48 h | CC50 | > 20 µM
O=C(Nc1ccc(Cl)c(Cl)c1)c1cccc(C(F)(F)F)c1 | resazurin | 48 h | CC50 | 10.1 µM
COC1=CC2=[N+](C)CCc3c[nH]c(c32)C1=O | MTT | 72 h | CC50 | 12.5 µM
O=C(Nc1cccc([N+](=O)[O-])c1)c1cccc(C(F)(F)F)c1 | resazurin | 48 h | CC50 | > 20 µM
O=C1C(NCCc2ccc(O)cc2)=CC2=NCCc3c[nH]c1c32 | MTT | 72 h | CC50 | 3 µM
